Legend:
Plasmodium falciparum = test: Antiparasitic activity against chloroquine-resistant erythrocytic stage of Plasmodium falciparum K1 infected in […] after 72 hrs by NBT staining based spectroscopic analysis; type: functional, organism-based; details: K1, 72 h
[1] = Selectivity index, ratio of IC50 for human MRC5 cells to IC50 for nifurtimox-sensitive amastigote stage of Trypanosoma cruzi tulahuen CL2 infected in human MRC5 cells; type: toxicity, cell-based; details: read-out: Ratio IC50
Trypanosoma cruzi [2] = test: Antiparasitic activity against nifurtimox-sensitive amastigote stage of Trypanosoma cruzi tulahuen CL2 infected in human MRC5 cells; type: functional, organism-based
[3] = tested on: Trypanosoma brucei rhodesiense; test: Antiparasitic activity against suramin-sensitive trypomastigote stage of Trypanosoma brucei rhodesiense squib-427 infected in human MRC5 cells after 4 days by Alamar blue staining based fluorimetric analysis; type: functional, organism-based; details: squib-427, 96 h
Leishmania infantum = test: Antiparasitic activity against amastigote stage of Leishmania infantum MHOM/MA-BE/67 infected in mouse peritoneal macrophages after 5 days by Giemsa staining based microscopic analysis; type: functional, organism-based; details: MHOM/MA-BE/67, 120 h
MRC5 = test: Cytotoxicity against human MRC5 cells assessed as cell viability after 4 to 7 days by Alamar Blue staining based fluorometric analysis
[4] = Metabolic stability in human liver microsomes at 50 uM after 60 mins by LC-UV-MS analysis in the presence of NADPH-generating system; type: ADME; details: read-out: Stability
Method in brief: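 Test compound at 50 μM in pH 7.4 phosphate buffer with 2% DMSO, incubated at 37°C for 60 min with human liver microsomal protein and an NADPH-generating system. The reaction was then stopped, and parent drug and metabolites were measured by LC-UV-MS.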

Trypanosoma cruzi [5] = test: Potency index, ratio of benznidazole IC50 to compound IC50 for nifurtimox-sensitive amastigote stage of Trypanosoma cruzi tulahuen CL2 infected in human MRC5 cells; type: functional

Compound	IC50 (Plasmodium falciparum) [nM]	selectivity ratio [1]	IC50 (Trypanosoma cruzi [2]) [nM]	IC50 [3] [µM]	IC50 (Leishmania infantum) [µM]	IC50 (MRC5) [µM]	remaining at 1 h, 50 µM [4] [%]	Ratio IC50 (Trypanosoma cruzi [5])
O=C(OC(Cn1ccnc1)c1ccc(Cl)cc1)c1ccc(-c2ccccc2)cc1 (racemic)	1900	15	480	32.4	12.7	7.2		
O=C(OC(Cn1ccnc1)c1ccc(-c2ccccc2)cc1)c1ccc(-c2ccccc2)cc1 (racemic)	7700	3.2	2720	29.1	8	8.8		
O=C(O[C@H](Cn1ccnc1)c1ccc(F)cc1)N1CCN(c2ccc([N+](=O)[O-])cc2)CC1	1300	1.5	5440	> 64	> 64	8.2		
CCCCCCCCCCCCCCCCOP(=O)([O-])OCC[N+](C)(C)C [MILTEFOSINE]					10.4			
O=C(Nc1ccc(N2CCN(C(=O)c3ccco3)CC2)cc1)O[C@H](Cn1ccnc1)c1ccc(F)cc1	5200	288	130	> 64	> 64	37.5		
O=C(O[C@@H](Cn1ccnc1)c1ccc(Cl)cc1)c1ccc(-c2ccccc2)cc1	2000	39	200	32.4	> 64	7.8		
O=C(O[C@@H](Cn1ccnc1)c1ccc(Cl)cc1)N1CCN(c2ccc([N+](=O)[O-])cc2)CC1	2200	8.7	1000	32.2	12.7	8.7		
O=C(O[C@H](Cn1ccnc1)c1ccc(Cl)cc1)N1CCN(c2ccc([N+](=O)[O-])cc2)CC1	1500	6.4	1320	> 64	12.7	8.5		
O=C(Cn1ccnc1[N+](=O)[O-])NCc1ccccc1 [BENZNIDAZOLE]			1950					
O=C(OC(Cn1ccnc1)c1ccc(F)cc1)N1CCN(c2ccc([N+](=O)[O-])cc2)CC1 (racemic)	2600	9.2	1680	27.2	27.2	15.5		
O=C(O[C@@H](Cn1ccnc1)c1ccc(F)cc1)c1ccc(-c2ccccc2)cc1	2300	> 35.6	1800	> 64	> 64	> 64		
O=C(OC(Cn1ccnc1)c1ccc(Cl)cc1)N1CCN(c2ccc([N+](=O)[O-])cc2)CC1 (racemic)	2400	9.4	870	8	8	8.2		
O=C(O[C@H](Cn1ccnc1)c1ccc(F)cc1)c1ccc(-c2ccccc2)cc1	2000	16.3	490	33.7	34.6	8		
O=C(Nc1ccc(N2CCN(C(=O)c3ccco3)CC2)cc1)OC(Cn1ccnc1)c1ccc(F)cc1 (racemic)	4000	33.4	790	32.9	28.9	26.4	99	
O=C(OC(Cn1ccnc1)c1ccc(F)cc1)c1ccc(-c2ccccc2)cc1 (racemic)	600	10.9	710	32.2	32.2	7.8		
O=C(O[C@H](Cn1ccnc1)c1ccc(Cl)cc1)c1ccc(-c2ccccc2)cc1	2100	14.6	560	30.1	32	8.2		
CCS(=O)(=O)N1CCN(c2ccc(NC(=O)OC(Cn3ccnc3)c3ccc(F)cc3)cc2)CC1 (racemic)	17200	> 1600	40	> 64	38	> 64	99	50
CC/C(=C(\c1ccccc1)c1ccc(OCCN(C)C)cc1)c1ccccc1 [TAMOXIFEN]						10.9		
Cc1ccc(C(=O)Nc2ccc(S(=O)(=O)O)c3cc(S(=O)(=O)O)cc(S(=O)(=O)O)c23)cc1NC(=O)c1cccc(NC(=O)Nc2cccc(C(=O)Nc3cc(C(=O)Nc4ccc(S(=O)(=O)O)c5cc(S(=O)(=O)O)cc(S(=O)(=O)O)c45)ccc3C)c2)c1 [SURAMIN]				0.02				
O=C(OC(Cn1ccnc1)c1ccc(Cl)cc1)N1CCN(C(=O)c2ccco2)CC1 (racemic)	10700	> 10.9	5840	> 64	> 64	> 64		
O=C(O[C@@H](Cn1ccnc1)c1ccc(F)cc1)N1CCN(c2ccc([N+](=O)[O-])cc2)CC1	1200	7	1230	32.2	20.3	8.7		
O=C(Nc1ccc(N2CCN(C(=O)c3ccco3)CC2)cc1)O[C@@H](Cn1ccnc1)c1ccc(F)cc1	4000	15.4	1720	> 64	> 64	26.5		
